STAT3 inh: inhibitors of IL-6 induced STAT3 signaling; inhibition, % at 5.5 µM; 190,000 compounds, 0.89% hits; U3A cells, IL-6 STAT3-luciferase reporter, luminescence; host cell line lacks STAT1;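 active = inhibition above the mean inhibition across all screened compounds plus 3 SD, cut at about 44% in these data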;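 note: 0% = DMSO only wells and 100% = 100 µM nifuroxazide control wells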
STAT1 activator: increases IFN-gamma driven STAT1 reporter signal; NIH 3T3 STAT1-luciferase reporter, luminescence; 100% = IFN-gamma alone, no compound; activation (% of control), % at 5.5 µM; 200,000 compounds, 2.6% hits; AID 932;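 active = activation above the screen-wide mean activation plus 3 SD, cut at about 130% in these data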;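 note: raw ratio to IFN-gamma control signal so 100% means no change and 0% no light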
STAT1 inh: STAT1 signaling inhibition; NIH 3T3 STAT1-luciferase reporter, IFN-gamma, luminescence; inhibition, % at 5.5 µM; 200,000 compounds, 0.35% hits;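 active = inhibition above a set limit, the mean inhibition across all tested compounds plus 3 SD, cut at about 34% in these data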;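 note: 0% = IFN-gamma with DMSO and 100% = IFN-gamma with 300 µM nifuroxazide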
STAT3 activator: activators of IL-6 induced STAT3 signaling | U3A cells, IL-6 STAT3-luciferase reporter, luminescence; 100% = signal with IL-6 EC80 alone | activation (% of control), % at 5.6 µM | 190,000 compounds, 0.91% hits | AID 871;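 active = activation above the screen-wide mean of compound activation plus 3 SD, cut at about 130% in these data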;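 note: 0% = background luminescence of wells with medium and substrate only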
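Test system: STAT3-luciferase reporter U3A cells; Detection: reporter luminescence signal; Times: 1 h compound pre-exposure, 6 h IL-6 stimulation, 37 °C; Benchmarks: IL-6-only high control; Also added: IL-6 stimulus at 33 ng/mL final.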
The depositor's hits bear a star. Hits are enriched below; roughly 4.3% of the tested compounds scored in any of these assays.

SMILES	STAT3 inh	STAT1 activator	STAT1 inh	STAT3 activator
O=[N+]([O-])c1ccc(-n2cnc3ccccc32)c([N+](=O)[O-])c1	3	86	14	108
CS/C(N)=N/N=C/c1ccc([N+](=O)[O-])cc1	-4	131*	-35	104
O=C(COC(=O)Cn1cnc2ccccc21)Nc1cc2c(cc1Cl)C(=O)c1ccccc1C2=O	-12	136*	-37	113
Fc1ccc(C2c3[nH]c4ccccc4c3CCN2Cc2ccoc2)cc1 (stereo unspecified)	-13	100	-1	115
Fc1cccc(/C=N/NC(=S)Nc2ccccc2Cl)c1	2	131*	-35	99
Cc1ccc(C)c(-c2nc3ccc(N)cc3[nH]2)c1	18	102	-2	87
Cn1c(-c2ccccc2)c(/C=N/NC(=O)c2cccnc2)c2ccccc21	-34	131*	-36	131
c1ccc(-c2csc3ncnc(NCC4COc5ccccc5O4)c23)cc1 (stereo unspecified)	84*	64	38*	31
COc1ccccc1/C=C/C=N/n1c(C)nnc1C	4	94	5	101
COC1=C(Nc2ccccc2)C(=O)c2ccccc2C1=O	-38	114	-15	134*
Clc1ccc(-n2ncc3c(NCc4cccs4)ncnc32)cc1	13	134*	-37	95
CCCCNC(=O)c1onc(CSc2cc(C)ccc2C)c1C(=O)O	-1	102	-3	107
CN(C)c1ccc(/C=C(/C#N)C(=O)NCc2ccccc2)o1	-4	129*	-32	107
Cc1ccc(S(=O)(=O)Nc2ccc(-c3cn4ccc(C)cc4n3)cc2)cc1	17	105	-6	87
CC(C)Cn1c(=S)[nH]c2cc(Cl)ccc21	-1	95	5	101
Cc1ccc(N2CS(=O)(=O)/C(=C/N(C)C)C2=O)cc1	-1	150*	-55	105
Cn1c(N)c(C(=O)COC(=O)COc2ccccc2C#N)c(=O)n(C)c1=O	-6	99	-1	106
CN1C=CC(=C2C(=O)c3ccccc3C2=O)C=C1	42	118	-20	68
O=C(/C=C/c1cccs1)N1CCCCC1	1	130*	-34	105
CC(C)(C)c1ccc(OCCC(=O)Nc2cccc(S(=O)(=O)N3CCCCC3)c2)cc1	13	88	13	96
Cn1c(=NC(=O)CCl)sc2ccccc21	21	92	8	85
C/C(=N\OCc1ccc(C#N)cc1)c1ccccc1	27	142*	-45	80
CC(C)CC(=O)NC(=S)Nc1sc2c(c1C(N)=O)CCC2	-1	144*	-51	105
COC(=O)CSc1cnc2ccccc2n1	-13	104	-9	111
CCN(CC)CCCNC(=O)CSc1nc(C)cc(C)n1	5	100	1	98
SMILES	STAT3 inh	STAT1 activator	STAT1 inh	STAT3 activator
O=C(OCCN1C(=O)c2cccc3c(N4CCOCC4)ccc(c23)C1=O)c1ccc(Cl)cc1Cl	-8	108	-9	106
CS(=O)(=O)N(Cc1ccccc1Cl)c1ccc(C(=O)NCc2ccccn2)cc1	-10	98	2	107
CN1CCN(c2ccccc2NC(=O)c2ccc(Br)o2)CC1	14	101	-9	90
CCOc1ccc(-n2nnnc2-c2nc3ccccc3s2)cc1	4	140*	-45	95
CCc1ccc(NC(=O)c2cnc3n(c2=O)CCS3)cc1	-17	131*	-34	118
Cc1ccn2c(CNCC3OCCc4ccccc43)c(C(=O)N3CCCCCC3)nc2c1 (stereo unspecified)	6	97	2	99
Cc1c(C(=O)/C=C/c2cccs2)oc2ccc(F)cc12	-51	98	2	151*
Nc1ccc(Nc2nc(-c3cc4ccccc4oc3=O)cs2)cc1	25	144*	-50	80
Cc1cc(C(=O)CN2C(=O)c3cccc(N)c3C2=O)c(C)n1Cc1cccs1	-43	147*	-51	134*
O=C(O)/C=C/C(=O)Nc1ccccc1-c1ccccc1NC(=O)/C=C/C(=O)O	-4	99	1	104
Cc1cc(C)n(CC(O)COc2ccc3ccccc3c2)n1 (stereo unspecified)	1	133*	-39	102
CCOC(=O)Cn1nc(-c2ccc(Cl)cc2)cc1N	4	115	-16	100
Cc1ccc(/C=N/c2sc3c(c2C#N)CCCCC3)o1	14	139*	-43	92
CCCCOCCCn1c(-c2ccco2)nc2nc3ccccc3nc21	6	100	0	99
Cc1c(NC(=O)C(C)OC(=O)c2ccc(Cl)nc2)c(=O)n(-c2ccccc2)n1C (stereo unspecified)	4	100	0	95
c1ccc(-c2ncc3c(ccc4ccccc43)n2)cc1	-27	141*	-41	119
CNC(=O)COC(=O)c1ccccc1Nc1ccccc1	-6	106	-8	111
O=C(O)c1ncc(-c2ccccc2)cn1	8	101	-1	100
CCOc1ccc(N=C(/C(C(=O)C(=O)N2CCOCC2)=C(\O)c2ccccc2)c2ccccc2)cc1	9	139*	-44	96
COc1cc(NC(=O)c2ccco2)ccc1NC(=O)c1ccccc1Cl	18	110	-13	87
Cc1cccn2c(CNCC3(c4ccccc4)CCCC3)c(C(=O)N3CCOCC3)nc12	-8	100	-1	109
CC1CCc2nc(NC(=O)c3ccco3)sc2C1 (stereo unspecified)	97*	61	43*	22
O=[N+]([O-])c1ccc(N/N=C/c2sc(N3CCOCC3)nc2-c2ccccc2)c(S(=O)(=O)Nc2ccccc2Cl)c1	10	99	2	97
Cc1cnc(NC(=O)CCCSc2nc3ccccc3s2)s1	-31	99	1	135*
C/C=C/c1ccc(OCC(=O)OCc2csc(Nc3ccc(C)cc3)n2)c(OC)c1	16	110	-12	86
SMILES	STAT3 inh	STAT1 activator	STAT1 inh	STAT3 activator
O=C(COC(=O)CCc1c[nH]c2ccccc12)NC(c1ccccc1)c1ccccc1	-3	102	-3	105
COCCNC(=S)N/N=C(\C)c1cccc([N+](=O)[O-])c1	3	99	2	100
O=C(Nc1ccc(-c2nc3cc(Cl)ccc3o2)cc1)C1CCCO1 (stereo unspecified)	14	150*	-54	87
N/C(=N\OC(=O)/C=C/c1ccc(Br)cc1)c1ccccn1	24	121	-23	78
COc1ccc(S(=O)(=O)N(C)C)cc1NC(=O)Cc1c[nH]c2ccccc12	-40	88	14	133*
CN(CCc1ccccn1)C(=O)CCc1nnc(CCCc2ccccc2)o1	-1	133*	-38	103
CC(C)c1ccc(NC(=O)COc2ccc(F)cc2C(=O)c2cnn(-c3ccccc3)c2)cc1	-60	140*	-42	147*
CCn1cc(C(=O)Nc2nnc(C)s2)c(=O)c2cc(F)c(N3CCN(C(=O)c4ccco4)CC3)cc21	8	95	6	95
COC(=O)/C=C1\N/C(=N\c2nc(C)cc(C)n2)N(c2ccc(C)c(C)c2)C1=O	-6	99	1	109
Cc1ccc2nc(SC(C)C(=O)Nc3cccc([N+](=O)[O-])c3)[nH]c2c1 (stereo unspecified)	-9	91	10	106
CC(C)c1ccc(NC(=S)NNC(=O)c2cccs2)cc1	7	144*	-50	100
Cc1occc1C(=O)N/N=C/c1ccc(Br)s1	10	139*	-46	96
Cc1cc(C)n2nc(C(=O)Nc3ccc4c(c3)OCO4)cc2n1	30	129*	-32	78
